Screening results: PubChem, several laboratories
hK5 inh – human KLK5 protease inhibitors, primary screen, biochemical, 1536-well. 0.59% of 210,000 active. recombinant hK5, fluorogenic AMC substrate cleavage. inhibition, % at 5 µM;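 active = inhibition of 40% or more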;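 note: 0% = enzyme controls without compound and 100% = no-enzyme blanks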
Target sequence (Q9Y337 67-293 limits assumed): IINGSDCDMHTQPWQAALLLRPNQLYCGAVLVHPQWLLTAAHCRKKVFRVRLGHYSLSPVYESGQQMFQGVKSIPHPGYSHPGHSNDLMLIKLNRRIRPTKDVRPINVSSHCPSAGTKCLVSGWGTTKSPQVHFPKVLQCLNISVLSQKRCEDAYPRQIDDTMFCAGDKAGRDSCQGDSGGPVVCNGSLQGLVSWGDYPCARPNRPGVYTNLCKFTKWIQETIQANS
EP2 mod – EP2 receptor modulators, cAMP readout, primary screen, cell-based, HTRF cAMP, PGE2 stimulation | AID 940, 2007 | induction, % at 25 µM | EP2-expressing cells, cAMP HTRF FRET, PGE2 co-stimulation | 0.83% of 260,000 active | Prostaglandin E2 receptor EP2 subtype (Homo sapiens), P43116;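 active = compounds whose cAMP rise, as percent of the full-agonist control response, exceeds 60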;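 note: rat C6 glioma line stably carrying human EP2 under a CMV promoter; the protocol text gives 20 µM as final concentration; 100% = response of wells given 1 µM PGE2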
Target sequence (P43116 whole entry, looked up): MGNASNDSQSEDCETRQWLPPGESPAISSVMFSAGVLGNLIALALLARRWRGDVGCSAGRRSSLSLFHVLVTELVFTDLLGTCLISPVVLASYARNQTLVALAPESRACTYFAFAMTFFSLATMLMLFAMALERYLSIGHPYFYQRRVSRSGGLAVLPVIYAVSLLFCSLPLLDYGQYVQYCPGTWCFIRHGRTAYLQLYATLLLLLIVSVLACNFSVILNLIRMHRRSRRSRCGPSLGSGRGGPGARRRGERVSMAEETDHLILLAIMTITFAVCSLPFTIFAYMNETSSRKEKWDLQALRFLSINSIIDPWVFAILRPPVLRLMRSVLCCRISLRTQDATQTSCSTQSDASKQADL
PGE2 EP2 inh – human EP2 receptor antagonists, primary screen, TR-FRET cAMP, C6 glioma cells; Prostaglandin E2 receptor EP2 subtype (Homo sapiens), P43116; inhibition, % at 25 µM; C6 glioma cells expressing human EP2; cells stimulated with saturating PGE2; 0.52% of 260,000 active;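 active = percent inhibition above 40 after rounding to a whole number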;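 note: rat C6 glioma host cells with rolipram phosphodiesterase inhibitor present; the protocol text gives 20 µM as final concentration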
FXIa inh 1536 – human FXIa protease inhibitors, primary screen, biochemical, 1536-well. 0.14% of 220,000 active. Coagulation factor XI (Homo sapiens), P03951. inhibition, % at 5 µM. purified FXIa, Boc-Glu-Ala-Arg-AMC fluorogenic substrate. AID 798, 2007;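 active = inhibition of at least 40%; inactive = inhibition below 40%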;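 note: fluorescence of freed AMC excited at 355 nm; 0% = enzyme without compound and 100% = no enzyme blank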
Thrombin inh – human alpha-thrombin inhibitors, primary screen, counter-screen for coagulation protease inhibitor project, biochemical, 1536-well, fluorogenic AMC substrate; Prothrombin (Homo sapiens), P00734; Boc-VPR-AMC fluorogenic substrate cleavage; inhibition, % at 5 µM; 0.26% of 220,000 active; AID 1046, 2008;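 active = inhibition at or above 40%; inactive = inhibition below 40%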;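 note: 0% = enzyme with no compound and 100% = wells without enzyme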
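System: Human alpha-thrombin protein | Medium: pH 7.5 Tris (50 mM) with NaCl 150 mM, Tween 20 0.05% | Times: Enzyme reaction carried out at room temperature | Detection: AMC fluorescence, 355/460 nm | Evaluation: Percent inhibition scaled between no-compound controls and no-enzyme blanks | Benchmarks: Enzyme without compound as high, wells lacking enzyme as low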
FXIIa inh – human FXIIa protease inhibitors, primary screen, biochemical, 1536-well. Coagulation factor XII (Homo sapiens), P00748. 0.3% of 220,000 active. purified FXIIa, Boc-QGR-AMC fluorogenic substrate, 2 h. inhibition, % at 5 µM; in the data active = inhibition above about 40%;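 note: 0% = enzyme with no compound and 100% = blank without enzyme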
The depositor's hits bear a star; ! = a repeat was not active. Compounds with a hit are over-represented: about 2.1% of the library has one in this group of screens.

CCCCCn1c(N)c(C(=O)NCc2cccs2)c2nc3ccccc3nc21 was read as hK5 inh -113, EP2 mod 59, PGE2 EP2 inh 4, FXIa inh 1536 -2, Thrombin inh -3 and FXIIa inh 1.
Screening Cc1ccc2[nH]c(C)c(CC(=O)N(C)CCN(C)C)c2c1 returned EP2 mod -13 and PGE2 EP2 inh 9.
For COC(=O)c1ccc(C(C(=O)NC2CCCCC2)N(CCN2CCOCC2)C(=O)Cc2cccs2)cc1 (stereo unspecified) the results were hK5 inh -1, EP2 mod -6, PGE2 EP2 inh 3, FXIa inh 1536 1, Thrombin inh -8 and FXIIa inh 100*.
For O=C1NC(=O)N(c2ccccc2)C(=O)/C1=C/c1ccc(Sc2ccccc2)o1 the results were hK5 inh -1, EP2 mod -3, PGE2 EP2 inh 41*, FXIa inh 1536 -7, Thrombin inh -7 and FXIIa inh 2.
CC1=C(O)C(=O)C=C2C1=CC=C1[C@@]2(C)CC[C@@]2(C)[C@@H]3C[C@](C)(C(=O)O)CC[C@]3(C)CC[C@]12C was read as EP2 mod -41 and PGE2 EP2 inh 110*.
`CC(Cc1ccc(O)cc1)NCC(O)c1cc(O)cc(O)c1` (stereo unspecified) gave hK5 inh 1, EP2 mod 82*, PGE2 EP2 inh 7, FXIa inh 1536 -2 and FXIIa inh 5.
Clc1cccc(C2NCc3ccccc3-n3cccc32)c1 (stereo unspecified) was read as hK5 inh 0, EP2 mod 69*, PGE2 EP2 inh 4, FXIa inh 1536 -4, Thrombin inh -4 and FXIIa inh 3.
For NC(=O)c1c([N+](=O)[O-])no[n+]1[O-] the results were EP2 mod -102 and PGE2 EP2 inh 119*.
`Cc1ccc(NC(=[OH+])c2cc3ccccc3cc2O)c(C)c1.Cc1ccc(NC(=[OH+])c2cc3ccccc3cc2O)c(C)c1.[Ni]` gave EP2 mod -6 and PGE2 EP2 inh 43*.
Screening CC[C@]1(OC(=O)CN)C(=O)OCc2c1cc1n(c2=O)Cc2cc3ccccc3nc2-1 returned EP2 mod 22 and PGE2 EP2 inh 41*.
For CCn1cc(CN2CCCC(C(=O)c3cccc(OC)c3)C2)c(C)n1 (stereo unspecified) the results were hK5 inh -3, EP2 mod -46, PGE2 EP2 inh 5, FXIa inh 1536 -7, Thrombin inh -18 and FXIIa inh 1.
C#CCOc1ccc(CN2C3CCC2CC(O)(c2ccccc2F)C3)cc1 (stereo unspecified) was read as EP2 mod -56 and PGE2 EP2 inh 3.
For CC[n+]1c(/C=C/C=C/c2ccc(N(C)C)cc2)sc2ccccc21 the results were hK5 inh 3, EP2 mod -155, PGE2 EP2 inh 115*, FXIa inh 1536 -12, Thrombin inh -6 and FXIIa inh -1.
Screening Cc1ccc(OP(=O)(Oc2ccc(C)cc2)N2C=Cc3ccccc3[C@H]2C#N)cc1 returned EP2 mod 36 and PGE2 EP2 inh 42*.
O=C(c1ccccc1)C1CCCN(Cc2nc(-c3cnccn3)no2)C1 (stereo unspecified) was read as hK5 inh -7, EP2 mod 8, PGE2 EP2 inh 6, FXIa inh 1536 -10, Thrombin inh -6 and FXIIa inh 3.
`C#CCOc1ccc(CN2C3CCC2CC(O)(c2ccccc2F)C3)cc1OC` (stereo unspecified) gave EP2 mod -16 and PGE2 EP2 inh 5.
Screening C=Cn1cc(CN(CCc2ccccc2)Cc2cccs2)c(C)n1 returned EP2 mod 69* and PGE2 EP2 inh 2.
Screening CCN1CCN(C(=O)COc2ccc(Cl)cc2Cl)CC1 returned EP2 mod -51 and PGE2 EP2 inh 4.
For Nc1ccncc1 the results were hK5 inh -12, EP2 mod 23, PGE2 EP2 inh 9, FXIa inh 1536 1, Thrombin inh -1 and FXIIa inh 10.
Screening C[C@@H]1O[C@H](OC2[C@@H](O)[C@H](O)C(O)[C@H](O)[C@H]2O)[C@@H](N)C[C@H]1N=C(N)C(=O)O (stereo partly specified) returned EP2 mod 11 and PGE2 EP2 inh 51*.
Screening Nc1cc[c]([Hg])cc1.Nc1nc2c(ncn2[C@H]2O[C@H](CO)[C@@H](O)[C@@H]2O)c(=[SH+])[nH]1 returned EP2 mod -43 and PGE2 EP2 inh 104*.
Screening ClCC[N+]12CC[N+](CCCl)(CC1)C2 (tested in a mixture with another compound) returned EP2 mod 13 and PGE2 EP2 inh 46*.
For O=C(O)CN1CCN(CC(=O)O)CC(=O)[O][Hg][O]C(=O)C1 the results were EP2 mod -25 and PGE2 EP2 inh 103*.
Screening C[C@]12CCC3C(CC[C@H]4C[C@H](OS(=O)(=O)O)CC[C@]34C)C1CCC2=O (stereo partly specified) returned EP2 mod 19 and PGE2 EP2 inh 10.
CC(=O)[O][Hg][c]1ccccc1 was read as EP2 mod -40 and PGE2 EP2 inh 113*.
`COC(=O)C1=C(C)OC(N)=C(C#N)C12C(=O)Nc1ccc(F)cc12` (stereo unspecified) gave EP2 mod -9 and PGE2 EP2 inh 9.
C/C(N[O-])=C(\C)[N+]([O-])=[Rh][Cl].CC(=N\[O-])/C(C)=N/[O-].c1ccc([PH+](c2ccccc2)c2ccccc2)cc1 was read as EP2 mod 26 and PGE2 EP2 inh 41*.
Screening CNC(C(=O)c1ccccc1)C(OC)c1ccccc1 (stereo unspecified) returned hK5 inh -8, EP2 mod 18, PGE2 EP2 inh 11, FXIa inh 1536 -2, Thrombin inh 1 and FXIIa inh 6.
`C[C@@H]1O[C@H](O[C@H]2C[C@@H](O)[C@]3(CO)[C@@H]4[C@@H](O)C[C@]5(C)[C@@H](C6=CC(=O)OC6)CC[C@@]5(O)[C@H]4CC[C@@]3(O)C2)[C@@H](O)[C@H](O)[C@H]1O` gave EP2 mod 14 and PGE2 EP2 inh 42*.
